Data on 24 compounds can be found in ChEMBL document CHEMBL3576833, “Design and Synthesis of Acetylenyl Benzamide Derivatives as Novel Glucokinase Activators for the Treatment of T2DM” (ACS Med Chem Lett, 2015).

Assay [1] addresses T1, Hexokinase-4 (Rattus norvegicus) (UniProt P17712).
T1 sequence (whole entry): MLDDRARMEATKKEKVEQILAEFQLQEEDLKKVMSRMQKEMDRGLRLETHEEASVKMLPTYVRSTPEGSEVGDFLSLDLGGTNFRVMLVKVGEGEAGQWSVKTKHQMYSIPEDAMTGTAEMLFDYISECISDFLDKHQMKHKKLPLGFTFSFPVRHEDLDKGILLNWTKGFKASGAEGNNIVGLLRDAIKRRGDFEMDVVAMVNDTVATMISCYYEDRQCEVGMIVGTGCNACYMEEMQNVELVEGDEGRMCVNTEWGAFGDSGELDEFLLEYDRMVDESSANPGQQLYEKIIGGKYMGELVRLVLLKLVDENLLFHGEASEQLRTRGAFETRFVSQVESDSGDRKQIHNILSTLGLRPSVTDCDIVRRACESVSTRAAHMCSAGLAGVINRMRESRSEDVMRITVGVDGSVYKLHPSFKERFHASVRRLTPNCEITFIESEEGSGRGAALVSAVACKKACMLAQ
Kind of assay: Activation of glucokinase in rat primary hepatocytes assessed as increase in 5.6 mM 2-deoxy-D-[3H]-glucose uptake after 4 hrs by scintillation counting analysis relative to control. The assay is classed as cell-based. To be noted: Hepatocyte. An outline of the steps:
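Rat primary hepatocytes; uptake measured under glucose stimulation, with glucose raised from 0 mM to 5.6 mM; activity expressed as fold increase in glucose uptake.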

In assay [2] the target is T2, Hexokinase-4 (Homo sapiens) (UniProt P35557).
T2 sequence (whole entry): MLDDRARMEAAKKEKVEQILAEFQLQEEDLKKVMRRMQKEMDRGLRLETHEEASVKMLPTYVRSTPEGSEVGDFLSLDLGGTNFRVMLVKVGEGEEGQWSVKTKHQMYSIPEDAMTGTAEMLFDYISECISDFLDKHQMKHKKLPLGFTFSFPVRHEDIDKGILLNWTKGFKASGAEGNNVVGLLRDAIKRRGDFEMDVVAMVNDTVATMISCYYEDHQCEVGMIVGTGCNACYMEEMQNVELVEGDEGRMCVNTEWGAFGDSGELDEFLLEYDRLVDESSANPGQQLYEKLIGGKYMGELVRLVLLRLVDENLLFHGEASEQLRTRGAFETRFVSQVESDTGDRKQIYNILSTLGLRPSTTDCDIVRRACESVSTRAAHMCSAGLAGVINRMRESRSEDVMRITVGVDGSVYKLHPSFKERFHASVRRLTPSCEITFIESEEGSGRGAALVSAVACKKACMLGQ
Kind of assay: Activation of recombinant human pancreatic glucokinase using 10 mM glucose as substrate assessed as enzyme half maximal saturation concentration at 1 uM by G6PDH coupled assay.

Assay [3] concerns Mus musculus. Kind of assay: Antidiabetic activity in po dosed C57BL/6J mouse assessed as blood glucose lowering effect administered 30 mins prior to glucose challenge measured over 180 mins by OGTT. It counts as functional, organism-based. In outline: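 Oral glucose tolerance test in C57BL/6J mice with oral dosing. Blood glucose was followed after the glucose challenge, and the result was expressed as the % reduction in blood glucose AUC.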

The target of assay [4] is T1, Hexokinase-4 (Rattus norvegicus). Kind of assay: Activation of glucokinase in 0 to 5.6 mM glucose-stimulated Sprague-Dawley rat pancreatic islets assessed as increase in insulin secretion after 1 hr by ELISA relative to control. For orientation: ELISA stands for enzyme-linked immunosorbent assay.
Assay [5] deals with T3, Hexokinase-2 (Homo sapiens) (UniProt P52789).
T3 sequence (whole entry): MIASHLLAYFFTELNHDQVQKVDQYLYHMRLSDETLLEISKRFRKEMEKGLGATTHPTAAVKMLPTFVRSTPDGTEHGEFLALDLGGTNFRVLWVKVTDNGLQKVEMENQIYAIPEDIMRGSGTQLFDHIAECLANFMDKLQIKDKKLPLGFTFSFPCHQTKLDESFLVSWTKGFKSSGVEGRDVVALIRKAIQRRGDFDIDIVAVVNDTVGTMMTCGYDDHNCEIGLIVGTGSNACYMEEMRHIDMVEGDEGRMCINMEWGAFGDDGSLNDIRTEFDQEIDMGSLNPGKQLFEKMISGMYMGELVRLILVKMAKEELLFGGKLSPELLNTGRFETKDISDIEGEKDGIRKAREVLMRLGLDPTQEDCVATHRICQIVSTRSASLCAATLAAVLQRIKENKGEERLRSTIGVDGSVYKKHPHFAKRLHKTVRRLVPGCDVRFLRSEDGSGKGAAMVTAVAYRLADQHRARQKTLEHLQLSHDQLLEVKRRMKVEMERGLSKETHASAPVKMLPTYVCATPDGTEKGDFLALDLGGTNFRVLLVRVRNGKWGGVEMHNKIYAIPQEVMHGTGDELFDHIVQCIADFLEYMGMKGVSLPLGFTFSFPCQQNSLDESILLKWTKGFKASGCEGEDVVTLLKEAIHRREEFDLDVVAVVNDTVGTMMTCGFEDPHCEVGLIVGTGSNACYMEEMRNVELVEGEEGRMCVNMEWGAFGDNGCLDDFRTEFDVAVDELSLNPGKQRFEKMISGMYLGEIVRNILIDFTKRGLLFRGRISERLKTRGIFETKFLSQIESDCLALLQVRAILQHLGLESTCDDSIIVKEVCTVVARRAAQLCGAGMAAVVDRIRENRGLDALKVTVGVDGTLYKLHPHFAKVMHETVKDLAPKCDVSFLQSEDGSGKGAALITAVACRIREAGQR
Kind of assay: Effect on hexokinase-2 (unknown origin).

Assay [6] deals with T4, Hexokinase-1 (Homo sapiens) (UniProt P19367).
T4 sequence (whole entry): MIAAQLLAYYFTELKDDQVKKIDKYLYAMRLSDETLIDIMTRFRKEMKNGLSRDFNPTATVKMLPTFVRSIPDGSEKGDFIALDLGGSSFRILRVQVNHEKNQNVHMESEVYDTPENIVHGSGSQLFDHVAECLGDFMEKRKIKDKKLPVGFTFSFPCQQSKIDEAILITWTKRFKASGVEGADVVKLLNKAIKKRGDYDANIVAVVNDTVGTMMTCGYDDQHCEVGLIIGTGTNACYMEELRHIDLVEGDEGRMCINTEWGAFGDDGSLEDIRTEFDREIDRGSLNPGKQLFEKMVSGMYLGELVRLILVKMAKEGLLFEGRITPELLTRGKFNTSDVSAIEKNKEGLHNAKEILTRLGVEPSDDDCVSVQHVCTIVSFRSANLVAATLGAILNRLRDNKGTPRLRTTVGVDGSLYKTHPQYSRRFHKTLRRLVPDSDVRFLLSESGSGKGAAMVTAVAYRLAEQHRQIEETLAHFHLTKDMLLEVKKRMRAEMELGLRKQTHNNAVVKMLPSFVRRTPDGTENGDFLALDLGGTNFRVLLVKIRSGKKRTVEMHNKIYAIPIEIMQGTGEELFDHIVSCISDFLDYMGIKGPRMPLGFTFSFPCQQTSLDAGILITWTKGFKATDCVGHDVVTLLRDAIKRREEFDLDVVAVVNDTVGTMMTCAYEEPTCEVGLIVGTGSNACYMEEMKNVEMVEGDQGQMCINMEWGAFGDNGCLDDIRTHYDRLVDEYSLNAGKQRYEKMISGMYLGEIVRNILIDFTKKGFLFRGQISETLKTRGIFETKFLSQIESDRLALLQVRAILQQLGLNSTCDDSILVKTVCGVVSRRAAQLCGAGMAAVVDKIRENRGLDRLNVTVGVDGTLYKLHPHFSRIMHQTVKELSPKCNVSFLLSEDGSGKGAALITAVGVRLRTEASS
Kind of assay: Effect on hexokinase-1 (unknown origin).

The subject of assay [7] is Mus musculus. Kind of assay: Antidiabetic activity in C57BL/6J mouse assessed as reduction of blood glucose level at 10 mg/kg, po after 60 mins by fasted glucose tolerance test. The assay is classed as functional, organism-based. An outline of the steps: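 Fasted glucose tolerance test in C57BL/6J mice. Animals were fasted and dosed orally, with no glucose challenge. Blood glucose was measured at 60 min.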

Molecules are shown by their SMILES. The source made the active and inactive calls. No cut-off for these calls is given here.

With `COC[C@H](C)Oc1cc(C#Cc2cccc(OC(C)C)c2)cc(C(=O)Nc2ccn(C)n2)c1`, in assay [1], the fold change (FC) stood at 2.03. Besides, the Activity in assay [2] was found to be 1.84 mM.

As for `COC[C@H](C)Oc1cc(C#CCN(C)C)cc(C(=O)Nc2ccn(C)n2)c1`, in assay [1], the fold change (FC) worked out at 1.31. Also, in assay [2], the Activity came out at 5.51 mM.

In the case of `COCC#Cc1cc(O[C@@H](C)COC)cc(C(=O)Nc2ccn(C)n2)c1`, in assay [1], the fold change (FC) turned out to be 1.71. For the same compound, in assay [2], the Activity is 4.04 mM.

As to `COC[C@H](C)Oc1cc(C#CCNc2ncccn2)cc(C(=O)Nc2ccn(C)n2)c1`, the fold change (FC) in assay [1] amounted to 2.37. For the same compound, the Activity in assay [2] stood at 3.88 mM.

Turning to `COC[C@H](C)Oc1cc(C#Cc2cccc(OCCN3CCOCC3)c2)cc(C(=O)Nc2ccn(C)n2)c1`, the fold change (FC) in assay [1] was 1.89. The Activity in assay [2] stood at 0.35 mM.

In the case of `COC[C@H](C)Oc1cc(C#Cc2cccc(N)c2)cc(C(=O)Nc2ccn(C)n2)c1`, the Activity entry in the assay on Mus musculus [3] is “Dose-dependent effect”; in assay [2], 0.84 mM. Also, the results for the fold change (FC) in assay [1] and in assay [4] were 2.16 and 2.13, respectively. The outcome in assay [5] and in assay [6] was inactive.

With `COC[C@H](C)Oc1cc(C#Cc2ccc3c(c2)OCO3)cc(C(=O)Nc2ccn(C)n2)c1`, the fold change (FC) in assay [1] was 2.64. Moreover, the Activity in assay [2] turned out to be 2.13 mM.

For `COC[C@H](C)Oc1cc(C#Cc2cccc(N(C)C)c2)cc(C(=O)Nc2ccn(C)n2)c1`, in assay [1], the fold change (FC) turned out to be 2.43. For the same compound, the Activity in assay [2] amounted to 0.76 mM.

Turning to `COC[C@H](C)Oc1cc(C#Cc2ccc3[nH]ccc3c2)cc(C(=O)Nc2ccn(C)n2)c1`, the fold change (FC) in assay [1] worked out at 1.99. Besides, the Activity in assay [2] came out at 0.46 mM.

For `COC[C@H](C)Oc1cc(C#CCOC2CCCCO2)cc(C(=O)Nc2ccn(C)n2)c1` (stereo partly specified), in assay [1], the fold change (FC) is 2.5. In addition, in assay [2], the Activity came to 0.55 mM.

As for `COC[C@H](C)Oc1cc(C#Cc2cccc(NCCn3ccnc3C)c2)cc(C(=O)Nc2ccn(C)n2)c1`, the fold change (FC) in assay [1] is 2.36. Further, the Activity in assay [2] came to 0.9 mM.

With `COC[C@H](C)Oc1cc(C#Cc2cccc(NCCN3CCOCC3)c2)cc(C(=O)Nc2ccn(C)n2)c1`, the fold change (FC) in assay [1] came to 2.62. In addition, in assay [2], the Activity is 0.55 mM.

On to `COCCNc1cccc(C#Cc2cc(O[C@@H](C)COC)cc(C(=O)Nc3ccn(C)n3)c2)c1`, for which, in assay [1], the fold change (FC) was 2.18. The Activity in assay [2] stood at 1.23 mM.

On to `CCN(CC)c1cccc(C#Cc2cc(O[C@@H](C)COC)cc(C(=O)Nc3ccn(C)n3)c2)c1`, for which, in assay [1], the fold change (FC) was 1.91. The Activity in assay [2] was determined as 2.01 mM.

For the compound `COC[C@H](C)Oc1cc(C#Cc2cccc(NCCN3CCCC3)c2)cc(C(=O)Nc2ccn(C)n2)c1`, the fold change (FC) in assay [1] stood at 2.83. In assay [2], the Activity amounted to 0.51 mM.

For the compound `COC[C@H](C)Oc1cc(C#Cc2cccc(OCC#N)c2)cc(C(=O)Nc2ccn(C)n2)c1`, the fold change (FC) in assay [1] is 1.75. Besides, the Activity in assay [2] was determined as 0.95 mM.

Regarding `COC[C@H](C)Oc1cc(C#Cc2cccc(OCCN3CCCCC3)c2)cc(C(=O)Nc2ccn(C)n2)c1`, the fold change (FC) in assay [1] came out at 2.36. The Activity in assay [2] is 2.25 mM.

As to `COC[C@H](C)Oc1cc(C#Cc2cccc(NCCN(C)C)c2)cc(C(=O)Nc2ccn(C)n2)c1`, in assay [1], the fold change (FC) came out at 2.03. Further, the Activity in assay [2] turned out to be 0.17 mM.

Take `COC[C@H](C)Oc1cc(C#Cc2ccc(N)cc2)cc(C(=O)Nc2ccn(C)n2)c1`: the fold change (FC) in assay [1] is 2.05. Further, in assay [2], the Activity was determined as 0.73 mM.

For `COC[C@H](C)Oc1cc(C#Cc2cccc(NCCN3CCCCC3)c2)cc(C(=O)Nc2ccn(C)n2)c1`, the fold change (FC) in assay [1] was 2.79. In assay [2], the Activity is 0.61 mM.

Turning to `COC[C@H](C)Oc1cc(Oc2cnc(C(=O)N3CCC3)cn2)cc(C(=O)Nc2cnc(C)cn2)c1`, the result in the assay with Mus musculus [7] was Active.

Regarding `COC[C@H](C)Oc1cc(C#Cc2cccc(O)c2)cc(C(=O)Nc2ccn(C)n2)c1`, the fold change (FC) in assay [1] was determined as 1.57. In addition, in assay [2], the Activity was 1.37 mM.

For `COC[C@H](C)Oc1cc(C#Cc2cccc(OCCN3CCCC3)c2)cc(C(=O)Nc2ccn(C)n2)c1`, in assay [1], the fold change (FC) was found to be 2.43. In assay [2], the Activity turned out to be 0.73 mM.

In the case of `COC[C@H](C)Oc1cc(C#Cc2ccccc2OC)cc(C(=O)Nc2ccn(C)n2)c1`, the fold change (FC) in assay [1] came out at 2.64. Moreover, in assay [2], the Activity came to 0.73 mM.
